Assay results: ChEMBL document CHEMBL1148762, “Lysosome and HER3 (ErbB3) selective anticancer agent kahalalide F: semisynthetic modifications and antifungal lead-exploration studies” (J Med Chem, 2007)
Values after ≈ are worked out from the molar mass of the structure shown. Active and inactive are the calls of the source. No cut-off for these calls is given here.

Experiments:
KM12 = assay: Cytotoxicity against human KM12 cells; assay type: functional
Outline: (§1)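 NCI Developmental Therapeutics Program cell panel. GI50 is the concentration that reduces growth of treated cells to half that of untreated controls. TGI is the concentration that completely halts growth.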

Fusarium oxysporum [1] = assay: Antimicrobial activity against Fusarium oxysporum at 3 uM after 72 hrs by microtiter assay; assay type: functional
Outline: (§2)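 96-well microdilution broth assay with conidia (3 × 10^5 conidia/mL, harvested from 7-day PDA cultures and filtered) against F. oxysporum, F. proliferatum and F. solani at 0.3, 3 and 30 µM. Plates were held at 24 ± 1 °C under a 12 h photoperiod. Growth was read at 620 nm at 24, 48 and 72 h and reported as percent inhibition from mean absorbance with standard error.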

Fusarium oxysporum [2] = assay: Antimicrobial activity against Fusarium oxysporum at 0.3 uM after 72 hrs by microtiter assay; assay type: functional; outline: as §2
ACHN = assay: Cytotoxicity against human ACHN cells; assay type: functional; outline: as §1
[3] = tested on: Mycobacterium tuberculosis; assay: Antibacterial activity against Mycobacterium tuberculosis H37Rv at 16 ug/mL by micro plate alamar blue assay; assay type: functional
Outline: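 M. tuberculosis H37Rv ATCC 27294 grown in BACTEC 12B medium; microplate Alamar blue assay (MABA). Primary screen at a single concentration of 16 µg/mL, read as percent inhibition.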

HT-29 = assay: Cytotoxicity against human HT29 cells; assay type: functional; outline: as §1
Fusarium solani [4] = assay: Antimicrobial activity against Fusarium solani at 30 uM after 48 hrs by microtiter assay; assay type: functional; outline: as §2
UACC-257 = assay: Cytotoxicity against human UACC257 cells; assay type: functional; outline: as §1
DU-145 = assay: Cytotoxicity against human DU145 cells; assay type: functional; outline: as §1
Candida albicans = assay: Antimicrobial activity against Candida albicans ATCC 90028; assay type: functional, organism-based
HCC 2998 = assay: Cytotoxicity against human HCC2998 cells; assay type: functional; outline: as §1
Fusarium oxysporum [5] = assay: Antimicrobial activity against Fusarium oxysporum at 30 uM after 72 hrs by microtiter assay; assay type: functional; outline: as §2
Fusarium oxysporum [6] = assay: Antimicrobial activity against Fusarium oxysporum at 30 uM after 48 hrs by microtiter assay; assay type: functional; outline: as §2
NCI-H322M = assay: Cytotoxicity against human NCI-H322M cells; assay type: functional; outline: as §1
Hs-578T = assay: Cytotoxicity against human HS578T cells; assay type: functional; outline: as §1
Fusarium proliferatum [7] = assay: Antimicrobial activity against Fusarium proliferatum at 30 uM after 48 hrs by microtiter assay; assay type: functional; outline: as §2
Fusarium proliferatum [8] = assay: Antimicrobial activity against Fusarium proliferatum at 0.3 uM after 72 hrs by microtiter assay; assay type: functional; outline: as §2
Cryptococcus neoformans = assay: Antimicrobial activity against Cryptococcus neoformans ATCC 90113; assay type: functional, organism-based
Fusarium solani [9] = assay: Antimicrobial activity against Fusarium solani at 0.3 uM after 72 hrs by microtiter assay; assay type: functional; outline: as §2
Fusarium proliferatum [10] = assay: Antimicrobial activity against Fusarium proliferatum at 3 uM after 48 hrs by microtiter assay; assay type: functional; outline: as §2
Fusarium solani [11] = assay: Antimicrobial activity against Fusarium solani at 3 uM after 72 hrs by microtiter assay; assay type: functional; outline: as §2
Aspergillus fumigatus = assay: Antimicrobial activity against Aspergillus fumigatus ATCC 90906; assay type: functional, organism-based
Fusarium solani [12] = assay: Antimicrobial activity against Fusarium solani at 0.3 uM after 48 hrs by microtiter assay; assay type: functional; outline: as §2
A549 = assay: Cytotoxicity against human A549 cells; assay type: functional; outline: as §1
Fusarium oxysporum [13] = assay: Antimicrobial activity against Fusarium oxysporum at 0.3 uM after 48 hrs by microtiter assay; assay type: functional; outline: as §2
Fusarium proliferatum [14] = assay: Antimicrobial activity against Fusarium proliferatum at 3 uM after 72 hrs by microtiter assay; assay type: functional; outline: as §2
SK-OV-3 = assay: Cytotoxicity against human SK-OV3 cells; assay type: functional; outline: as §1
COLO 205 = assay: Cytotoxicity against human COLO205 cells; assay type: functional; outline: as §1
PC-3 = assay: Cytotoxicity against human PC3 cells; assay type: functional; outline: as §1
SNB-75 = assay: Cytotoxicity against human SNB75 cells; assay type: functional; outline: as §1
[15] = tested on: Mycobacterium intracellulare; assay: Antimicrobial activity against Mycobacterium intracellular ATCC 23068; assay type: functional, organism-based
Fusarium solani [16] = assay: Antimicrobial activity against Fusarium solani at 3 uM after 48 hrs by microtiter assay; assay type: functional; outline: as §2
Fusarium proliferatum [17] = assay: Antimicrobial activity against Fusarium proliferatum at 0.3 uM after 48 hrs by microtiter assay; assay type: functional; outline: as §2
Fusarium proliferatum [18] = assay: Antimicrobial activity against Fusarium proliferatum at 30 uM after 72 hrs by microtiter assay; assay type: functional; outline: as §2
Fusarium solani [19] = assay: Antimicrobial activity against Fusarium solani at 30 uM after 72 hrs by microtiter assay; assay type: functional; outline: as §2
RPMI-8226 = assay: Cytotoxicity against human RPMI8226 cells; assay type: functional; outline: as §1
HCT-15 = assay: Cytotoxicity against human HCT15 cells; assay type: functional; outline: as §1
Fusarium oxysporum [20] = assay: Antimicrobial activity against Fusarium oxysporum at 3 uM after 48 hrs by microtiter assay; assay type: functional; outline: as §2
Leishmania donovani = assay: Antiparasitic activity against Leishmania donovani; assay type: functional, organism-based
Fusarium solani [21] = assay: Fungicidal activity against Fusarium solani at 30 uM after 72 hrs by microtiter assay; assay type: functional, organism-based
Outline: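 After 72 h of microtiter broth exposure at 30 µM, 20 µL from each well was plated onto compound-free potato dextrose agar and incubated 3 days at 28 °C. No regrowth was scored fungicidal; regrowth was scored fungistatic.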

Fusarium oxysporum [22] = assay: Fungistatic activity against Fusarium oxysporum at 30 uM after 72 hrs by microtiter plate assay; assay type: functional, organism-based
Outline: (§3)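 Conidia come from 7-day potato dextrose agar cultures, filtered and set photometrically (625 nm) to 3 × 10^5 conidia/mL. They are exposed to compound at 30 µM in 96-well microdilution broth at 24 ± 1 °C under a 12 h photoperiod. After 72 h, 20 µL per well is subcultured on drug-free potato dextrose agar at 28 °C for 3 days. No regrowth is scored fungicidal; regrowth is scored fungistatic.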

Fusarium proliferatum [23] = assay: Fungistatic activity against Fusarium proliferatum at 30 uM after 72 hrs by microtiter plate assay; assay type: functional, organism-based; outline: as §3

Compound `C/C=C1\NC(=O)[C@H](Cc2ccccc2)NC(=O)[C@@H](C(C)C)NC(=O)[C@@H]([C@@H](C)CC)NC(=O)[C@H](NC(=O)[C@H](NC(=O)[C@H](CCCNCc2ccncc2)NC(=O)[C@H]2CCCN2C(=O)[C@H](NC(=O)[C@@H](NC(=O)[C@@H](NC(=O)[C@H](NC(=O)CCCC(C)C)C(C)C)[C@@H](C)O)C(C)C)C(C)C)[C@@H](C)CC)[C@@H](C)OC(=O)[C@H](C(C)C)NC1=O` has a GI50 (KM12) of 0.152 µM, an inhibition at 3 µM (Fusarium oxysporum [1]) of 0% and an inhibition at 0.3 µM (Fusarium oxysporum [2]) of 0%. The GI50 (ACHN) was 1.28 µM, the TGI (ACHN) was 2.32 µM and the inhibition at 16 µg/mL [3] was 24%. It also gave a GI50 (HT-29) of 0.279 µM, an inhibition at 30 µM (Fusarium solani [4]) of 99.2% and a GI50 (UACC-257) of 1.31 µM. It also gave a TGI (UACC-257) of 2.43 µM, a GI50 (DU-145) of 0.124 µM and a TGI (DU-145) of 0.266 µM. The MFC (Candida albicans) was > 20 µM, the MIC (Candida albicans) was > 20 µM and the GI50 (HCC 2998) was 0.236 µM. The TGI (HCC 2998) was 0.732 µM, the inhibition at 30 µM (Fusarium oxysporum [5]) was 91.2% and the inhibition at 30 µM (Fusarium oxysporum [6]) was 98.2%. It also gave a GI50 (NCI-H322M) of 0.131 µM, a TGI (NCI-H322M) of 0.238 µM and a GI50 (Hs-578T) of 0.162 µM. It also gave a TGI (Hs-578T) of 0.444 µM, an inhibition at 30 µM (Fusarium proliferatum [7]) of 99.1% and an inhibition at 0.3 µM (Fusarium proliferatum [8]) of 0%. The MFC (Cryptococcus neoformans) was 5 µM (≈ 7.85 µg/mL), the MIC (Cryptococcus neoformans) was 5 µM (≈ 7.85 µg/mL) and the inhibition at 0.3 µM (Fusarium solani [9]) was 0%. It also gave an inhibition at 3 µM (Fusarium proliferatum [10]) of 0%, an inhibition at 3 µM (Fusarium solani [11]) of 0% and an MFC (Aspergillus fumigatus) of 20 µM (≈ 31.4 µg/mL). For the same compound, the MIC (Aspergillus fumigatus) was 10 µM (≈ 15.7 µg/mL), the inhibition at 0.3 µM (Fusarium solani [12]) was 0% and the GI50 (A549) was 0.189 µM. The TGI (A549) was 0.425 µM, the inhibition at 0.3 µM (Fusarium oxysporum [13]) was 0% and the inhibition at 3 µM (Fusarium proliferatum [14]) was 0%. For the same compound, the GI50 (SK-OV-3) was 0.374 µM, the TGI (SK-OV-3) was 1.36 µM and the GI50 (COLO 205) was 0.618 µM. The GI50 (PC-3) was 0.267 µM, the TGI (PC-3) was 0.973 µM and the GI50 (SNB-75) was 1.29 µM. For the same compound, the TGI (SNB-75) was 2.61 µM, the MBC [15] was > 20 µM and the MIC [15] was > 20 µM. For the same compound, the inhibition at 3 µM (Fusarium solani [16]) was 0%, the inhibition at 0.3 µM (Fusarium proliferatum [17]) was 0% and the inhibition at 30 µM (Fusarium proliferatum [18]) was 95.3%. The inhibition at 30 µM (Fusarium solani [19]) was 97.5%, the GI50 (RPMI-8226) was 0.638 µM and the TGI (RPMI-8226) was 1.89 µM. The GI50 (HCT-15) was 0.492 µM, the TGI (HCT-15) was 1.56 µM and the inhibition at 3 µM (Fusarium oxysporum [20]) was 0%.
`C/C=C1\NC(=O)[C@H](Cc2ccccc2)NC(=O)[C@@H](C(C)C)NC(=O)[C@@H]([C@@H](C)CC)NC(=O)[C@H](NC(=O)[C@H](NC(=O)[C@H](CCCNCc2cccs2)NC(=O)[C@H]2CCCN2C(=O)[C@H](NC(=O)[C@@H](NC(=O)[C@@H](NC(=O)[C@H](NC(=O)CCCC(C)C)C(C)C)[C@@H](C)O)C(C)C)C(C)C)[C@@H](C)CC)[C@@H](C)OC(=O)[C@H](C(C)C)NC1=O` showed an IC50 (Leishmania donovani) of 17 µg/mL (≈ 10.8 µM), an IC50 (Candida albicans) of 3.81 µM and an IC50 (Cryptococcus neoformans) of 1.91 µM. For the same compound, the IC50 (Aspergillus fumigatus) was 3.22 µM and the IC50 [15] was 12 µM.
Work on `C/C=C1\NC(=O)[C@H](Cc2ccccc2)NC(=O)[C@@H](C(C)C)NC(=O)[C@@H]([C@@H](C)CC)NC(=O)[C@H](NC(=O)[C@H](NC(=O)[C@H](CCCNCCCCCC)NC(=O)[C@H]2CCCN2C(=O)[C@H](NC(=O)[C@@H](NC(=O)[C@@H](NC(=O)[C@H](NC(=O)CCCC(C)C)C(C)C)[C@@H](C)O)C(C)C)C(C)C)[C@@H](C)CC)[C@@H](C)OC(=O)[C@H](C(C)C)NC1=O` yielded an IC50 (Leishmania donovani) of 17 µg/mL (≈ 10.9 µM), an IC50 (Candida albicans) of 5.69 µM and an IC50 (Cryptococcus neoformans) of 1.93 µM. The IC50 (Aspergillus fumigatus) was 3.12 µM and the IC50 [15] was > 20 µM.
In the case of `C/C=C1\NC(=O)[C@H](Cc2ccccc2)NC(=O)[C@@H](C(C)C)NC(=O)[C@@H]([C@@H](C)CC)NC(=O)[C@H](NC(=O)[C@H](NC(=O)[C@H](CCCNCc2ccc(F)cc2)NC(=O)[C@H]2CCCN2C(=O)[C@@H](NC(=O)[C@H](NC(=O)[C@H](NC(=O)[C@@H](NC(=O)CCCC(C)C)C(C)C)[C@H](C)O)C(C)C)C(C)C)[C@@H](C)CC)[C@@H](C)OC(=O)[C@H](C(C)C)NC1=O`, the Activity (Fusarium solani [21]) is reported as “Active”, the Activity (Fusarium oxysporum [22]) is reported as “Active” and the Activity (Fusarium proliferatum [23]) is reported as “Active”.
